The values below come from ChEMBL document CHEMBL3400080, “Design, synthesis, optimization and antiviral activity of a class of hybrid dengue virus E protein inhibitors” (Bioorg Med Chem Lett, 2015).

Data set [1] deals with dengue virus type 2. Nature of the data set: Antiviral activity against DENV serotype 2 strain New Guinea C infected in african green monkey Vero cells assessed as reduction in production and release of infectious progeny virions after 2 hrs by virus yield-reduction assay. It is filed as functional, organism-based. Summed up: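 Dose-response validation in virus-infected, compound-treated cells. Read-out was the amount of dengue viral RNA produced, quantified as a virus yield reduction. EC50 was derived from this.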

Data set [2] is described as follows: Cytotoxicity against DENV serotype 2 strain New Guinea C infected african green monkey Vero B cells by virus yield-reduction assay. To be noted: chlorocebus sabaeus. Type of data set: cell-based.
Data set [3] is described as follows: Selectivity index, CC50 for african green monkey Vero B cells to EC50 for DENV serotype 2 strain New Guinea C by virus yield-reduction assay. As to conditions: read-out: Selectivity Index. Type of data set: toxicity, cell-based. In short, it runs like this: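 Selectivity index is CC50 divided by EC50. The EC50 comes from a dose-response measurement of the dengue virus RNA produced by virus-infected cells treated with compound (virus yield reduction).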

Data set [4] concerns dengue virus type 2. The experiment in a line: Antiviral activity against DENV serotype 2 strain New Guinea C infected in african green monkey Vero-B cells assessed as inhibition of virus-induced cytopathic effect after 2 hrs by CPE-reduction assay. It is filed as functional, organism-based. Summed up:
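Virus and compound mixed and pre-incubated together for 2 h at 37 °C before being added to cells. Co-addition without pre-incubation was also tested. Read-out was inhibition of virus-induced cytopathic effect (cell death). EC50 was taken from the dose-response.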
For orientation: Damage to the host cells serves as the signal in cytopathic effect assays.

Data set [5] is described as follows: Cytotoxicity against DENV serotype 2 strain New Guinea C infected african green monkey Vero B cells by CPE-reduction assay. It is filed as cell-based. To be noted: chlorocebus sabaeus.
A short description of data set [6]: Selectivity index, CC50 for african green monkey Vero B cells to EC50 for DENV serotype 2 strain New Guinea C by CPE-reduction assay.
The next data set deals with Yellow fever virus. Nature of the data set: Antiviral activity against Yellow fever virus. It is filed as functional, organism-based.
The subject of data set [7] is dengue virus type 2. The experiment in a line: Antiviral activity against DENV serotype 2 strain New Guinea C infected in BHK-21 cells assessed as inhibition of plaque formation after 2 hrs by plaque-reduction assay. It is filed as functional, organism-based. In short, it runs like this:
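Dose-response effect on production of infectious dengue virus serotype 2 progeny, read as plaque formation. EC50 was derived from the plaque counts.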
For orientation: In a plaque reduction assay, fewer plaques than in the control indicate reduced infectivity or spread.

For `NC(=O)c1ncn([C@@H]2O[C@H](CO)[C@@H](O)[C@H]2O)n1` [RIBAVIRIN], the EC50 in the data set on dengue virus type 2 [1] stood at 47.9 µM. This compound also showed a CC50 in data set [2] above 410 µM. The selectivity ratio in data set [3] was above 9.

With `COc1ccc(C2=NN(c3nc(-c4ccc(-c5ccccc5)cc4)cs3)C(c3ccc(O)c(OC)c3)C2)cc1` (stereo unspecified), the EC50 with dengue virus type 2 [4] was 8.4 µM; in the data set with dengue virus type 2 [1], 3.79 µM. Also, the CC50 in data set [5] came to 16.8 µM; in data set [2] it was 25.6 µM. The “Selectivity Index” value in data set [6] came to 2. For the same compound, in data set [3], the selectivity ratio came to 7.

`Oc1ccc(C2=NN(c3nc(-c4ccc(-c5ccccc5)cc4)cs3)C(c3ccccc3)C2)cc1` (stereo unspecified): the figures for the EC50 in the data set with dengue virus type 2 [4] and with dengue virus type 2 [1] were 13.2 µM and 8.44 µM, respectively. The CC50 in data set [5] turned out to be 79.2 µM; in data set [2] it was 86.8 µM. The “Selectivity Index” value in data set [6] turned out to be 6. Further, the selectivity ratio in data set [3] came out at 10.

Regarding `COc1ccc(C2=NN(c3nc(-c4ccc(Cl)cc4)cs3)C(c3ccc(O)c(OC)c3)C2)cc1` (stereo unspecified), the results for the EC50 in the data set with dengue virus type 2 [4] and with dengue virus type 2 [1] were 0.79 µM and 7 µM, respectively. The CC50 in data set [5] was 2.4 µM; in data set [2], 54.6 µM. Also, the “Selectivity Index” value in data set [6] is 3. The selectivity ratio in data set [3] worked out at 8.

Turning to `Cc1nc(-n2nc(-c3ccccc3)cc2-c2ccccc2)sc1C(=O)/C=C/c1ccc(Cl)c(Cl)c1`, in the data set on Yellow fever virus, the IC50 was 51 µM.

`C/C(=N\Nc1nc(-c2ccc(Cl)cc2)cs1)c1ccc(O)cc1`: the EC50 in the data set on dengue virus type 2 [4] is 5.8 µM; with dengue virus type 2 [1], 1.32 µM; in the data set with dengue virus type 2 [7] (BHK-21, 2 h), 1.39 µM. For the same compound, the results for the CC50 in data set [5] and in data set [2] were 145 µM and 125 µM, respectively. The “Selectivity Index” value in data set [6] stood at 25. Besides, the selectivity ratio in data set [3] turned out to be 95. In addition, the inhibition result with dengue virus type 2 [7] was “Dose-dependent effect”.

Consider `Oc1ccc(/C=N/Nc2nc(-c3ccc(-c4ccccc4)cc3)cs2)cc1`, for which the figures for the EC50 in the data set with dengue virus type 2 [4] and in the data set on dengue virus type 2 [1] were 16.8 µM and 5.29 µM, respectively. Also, the CC50 in data set [5] and in data set [2] was above 135 µM each time. The “Selectivity Index” value in data set [6] is above 8. For the same compound, the selectivity ratio in data set [3] was above 25.

With `C(=N\Nc1nc(-c2ccc(-c3ccccc3)cc2)cs1)/c1ccccc1`, the values for the EC50 in the data set with dengue virus type 2 [4] and with dengue virus type 2 [1] were 35.2 µM and 128 µM, respectively. Besides, the CC50 in data set [5] and in data set [2] was above 141 µM each time. Also, the “Selectivity Index” value in data set [6] is reported as above 4. Besides, the selectivity ratio in data set [3] was above 1.

With `C/C(=N\Nc1nc(-c2ccc(-c3ccccc3)cc2)cs1)c1ccc([N+](=O)[O-])cc1`, the EC50 in the data set with dengue virus type 2 [4] was 41 µM; with dengue virus type 2 [1] it was 12.2 µM. Further, the CC50 was found to be 82 µM in data set [5] and 70.8 µM in data set [2]. Moreover, the “Selectivity Index” value in data set [6] was determined as 2. In data set [3], the selectivity ratio was determined as 6.

As for `Nc1ccccc1SCc1csc(-c2ccc(Cl)cc2)n1`, in the data set on Yellow fever virus, the IC50 amounted to 31 µM.

In the case of `COc1ccc(/C(C)=N/Nc2nc(-c3ccc(-c4ccccc4)cc3)cs2)cc1`, the EC50 in the data set on dengue virus type 2 [4] was found to be 100 µM; with dengue virus type 2 [1], 17.7 µM. In addition, the CC50 in data set [5] is 200 µM; in data set [2], 117 µM. In addition, the “Selectivity Index” value in data set [6] came out at 2. Besides, the selectivity ratio in data set [3] was 7.

Turning to `COc1ccc(C2=NN(c3nc(-c4ccc(-c5ccccc5)cc4)cs3)C(c3ccc(O)cc3)C2)cc1` (stereo unspecified), the results for the EC50 in the data set with dengue virus type 2 [4] and in the data set on dengue virus type 2 [1] were 24.8 µM and 18.6 µM, respectively. In addition, the CC50 was above 99 µM in data set [5] and 99.3 µM in data set [2]. Further, the “Selectivity Index” value in data set [6] is listed as above 4. Also, the selectivity ratio in data set [3] is 5.

As a reminder, the EC50 is the concentration that produces a half-maximal response. The term CC50 denotes the concentration at which the toxic effect on the cells reaches its halfway point. As a reminder, the IC50 is the concentration that gives 50% inhibition.
